Experiments:
[1] = test system: MAP2K1; test: MIB washout assay; type: binding, Human; conditions: H23 cells, 1 μM 4h, MIB pulldown ratio SM1-71/SM1-71-R
[2] = biological target: LIMK1 (Homo sapiens, UniProt P53667); test: MIB washout assay; type: binding; conditions: H23 cells, 1 μM 4h, MIB pulldown ratio SM1-71/SM1-71-R
[3] = test system: MAPK1; test: MIB washout assay; type: binding, Human; conditions: H23 cells, 1 μM 4h, MIB pulldown ratio SM1-71/SM1-71-R
[4] = test system: CSNK2A1; test: MIB washout assay; type: binding, Human; conditions: H23 cells, 1 μM 4h, MIB pulldown ratio SM1-71/SM1-71-R
[5] = test system: CSNK1E; test: MIB washout assay; type: binding, Human; conditions: H23 cells, 1 μM 4h, MIB pulldown ratio SM1-71/SM1-71-R
[6] = test system: EIF2AK3; test: MIB washout assay; type: binding, Human; conditions: H23 cells, 1 μM 4h, MIB pulldown ratio SM1-71/SM1-71-R
[7] = test system: PIP5K1A; test: MIB washout assay; type: binding, Human; conditions: H23 cells, 1 μM 4h, MIB pulldown ratio SM1-71/SM1-71-R
[8] = test system: MAPK3; test: MIB washout assay; type: binding, Human; conditions: H23 cells, 1 μM 4h, MIB pulldown ratio SM1-71/SM1-71-R
[9] = test system: TGFBR1; test: MIB washout assay; type: binding, Human; conditions: H23 cells, 1 μM 4h, MIB pulldown ratio SM1-71/SM1-71-R
[10] = biological target: T1, AURKA (Homo sapiens, UniProt O14965); test: MIB washout assay; type: binding
T1 sequence (O14965 1-403): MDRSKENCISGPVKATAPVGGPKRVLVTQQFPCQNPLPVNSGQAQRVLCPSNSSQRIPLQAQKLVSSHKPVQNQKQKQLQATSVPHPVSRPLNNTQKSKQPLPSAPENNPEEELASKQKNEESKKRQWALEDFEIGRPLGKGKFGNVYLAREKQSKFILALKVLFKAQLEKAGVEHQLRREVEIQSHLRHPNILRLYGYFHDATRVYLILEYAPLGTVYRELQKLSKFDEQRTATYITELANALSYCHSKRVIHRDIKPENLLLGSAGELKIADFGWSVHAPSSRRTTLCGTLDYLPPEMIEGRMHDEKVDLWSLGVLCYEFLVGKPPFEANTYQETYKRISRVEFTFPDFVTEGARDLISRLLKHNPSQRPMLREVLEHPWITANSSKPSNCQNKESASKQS

[11] = test system: PTK2; test: MIB washout assay; type: binding, Human
[12] = biological target: T2, GAK (Homo sapiens, UniProt O14976); test: mass shift assay; type: binding; conditions: incubated 4 and 24h
T2 sequence (O14976 1-1311): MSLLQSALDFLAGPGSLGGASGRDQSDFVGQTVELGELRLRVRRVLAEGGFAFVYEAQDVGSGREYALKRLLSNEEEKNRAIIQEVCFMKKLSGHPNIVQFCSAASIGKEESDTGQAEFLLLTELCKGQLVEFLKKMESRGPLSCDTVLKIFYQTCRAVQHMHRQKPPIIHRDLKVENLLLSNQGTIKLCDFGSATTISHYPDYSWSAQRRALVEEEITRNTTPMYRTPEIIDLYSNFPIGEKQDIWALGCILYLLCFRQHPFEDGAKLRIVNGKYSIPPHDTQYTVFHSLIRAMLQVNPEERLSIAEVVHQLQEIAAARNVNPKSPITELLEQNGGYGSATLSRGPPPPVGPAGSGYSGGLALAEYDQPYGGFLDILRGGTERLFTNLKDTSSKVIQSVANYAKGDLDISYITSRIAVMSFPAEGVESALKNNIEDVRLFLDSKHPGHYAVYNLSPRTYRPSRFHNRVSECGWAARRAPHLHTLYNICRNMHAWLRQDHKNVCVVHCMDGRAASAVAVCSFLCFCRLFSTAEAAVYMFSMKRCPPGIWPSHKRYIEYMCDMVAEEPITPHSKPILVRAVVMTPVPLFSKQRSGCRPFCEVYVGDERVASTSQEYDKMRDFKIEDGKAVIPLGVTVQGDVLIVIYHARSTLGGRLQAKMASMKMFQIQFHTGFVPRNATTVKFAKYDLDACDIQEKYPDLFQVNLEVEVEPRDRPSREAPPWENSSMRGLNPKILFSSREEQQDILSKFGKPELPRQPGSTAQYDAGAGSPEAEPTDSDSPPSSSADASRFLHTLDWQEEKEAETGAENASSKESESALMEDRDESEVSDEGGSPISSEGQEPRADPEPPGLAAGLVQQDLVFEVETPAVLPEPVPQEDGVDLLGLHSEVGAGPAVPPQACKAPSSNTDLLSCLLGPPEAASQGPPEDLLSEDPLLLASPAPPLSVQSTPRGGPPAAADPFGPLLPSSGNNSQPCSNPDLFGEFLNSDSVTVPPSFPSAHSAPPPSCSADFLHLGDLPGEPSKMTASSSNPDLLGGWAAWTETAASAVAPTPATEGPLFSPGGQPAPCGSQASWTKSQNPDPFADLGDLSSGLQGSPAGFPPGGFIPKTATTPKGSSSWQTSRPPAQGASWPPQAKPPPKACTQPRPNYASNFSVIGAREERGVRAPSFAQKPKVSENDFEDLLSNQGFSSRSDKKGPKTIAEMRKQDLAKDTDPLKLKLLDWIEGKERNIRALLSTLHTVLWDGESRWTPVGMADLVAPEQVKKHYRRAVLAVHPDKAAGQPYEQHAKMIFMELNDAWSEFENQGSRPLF
Summary of the method: (§1)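 Kinase protein at 0.12 mM in 10 mM HEPES pH 7.5, 500 mM NaCl, incubated with 0.2 mM test compound at 4°C for 4 h and 24 h. Samples were diluted in 0.1% formic acid and desalted on a C3 pre-column. ESI-TOF was run in positive mode at 120 V, and intact mass was obtained by deconvolution to detect the adduct.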

[13] = biological target: MAP2K7 (Homo sapiens, UniProt O14733); test: mass shift assay; type: binding; conditions: incubated 4 and 24h
Sequence of MAP2K7 (O14733 whole entry, species assumed): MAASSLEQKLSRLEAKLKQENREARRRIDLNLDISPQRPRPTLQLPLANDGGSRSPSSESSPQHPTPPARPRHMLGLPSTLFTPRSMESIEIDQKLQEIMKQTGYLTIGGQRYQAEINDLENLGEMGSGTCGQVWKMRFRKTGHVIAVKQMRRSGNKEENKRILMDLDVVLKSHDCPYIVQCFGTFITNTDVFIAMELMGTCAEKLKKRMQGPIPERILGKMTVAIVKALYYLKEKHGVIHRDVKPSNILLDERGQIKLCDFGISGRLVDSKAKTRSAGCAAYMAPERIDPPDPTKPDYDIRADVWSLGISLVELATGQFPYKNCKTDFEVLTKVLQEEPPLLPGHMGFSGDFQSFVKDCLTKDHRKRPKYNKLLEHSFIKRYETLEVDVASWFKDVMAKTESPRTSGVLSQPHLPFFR
Summary of the method: as §1

[14] = biological target: MAPK1 (Homo sapiens, UniProt P28482); test: mass shift assay; type: binding; conditions: incubated 4 and 24h
Sequence of MAPK1 (Homo sapiens, UniProt P28482) (P28482 whole entry, species assumed): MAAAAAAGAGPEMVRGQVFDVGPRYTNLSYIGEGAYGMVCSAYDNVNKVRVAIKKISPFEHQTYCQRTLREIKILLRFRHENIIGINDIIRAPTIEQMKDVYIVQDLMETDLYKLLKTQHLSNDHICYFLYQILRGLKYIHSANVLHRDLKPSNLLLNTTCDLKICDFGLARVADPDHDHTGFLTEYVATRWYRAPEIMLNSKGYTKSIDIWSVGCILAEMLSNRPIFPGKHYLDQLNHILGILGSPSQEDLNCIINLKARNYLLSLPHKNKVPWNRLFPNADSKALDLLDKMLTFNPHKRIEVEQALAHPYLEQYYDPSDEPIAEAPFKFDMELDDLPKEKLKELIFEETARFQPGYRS
Summary of the method: as §1

[15] = biological target: MAP2K6 (Homo sapiens, UniProt P52564); test: mass shift assay; type: binding; conditions: incubated 4 and 24h
Sequence of MAP2K6 (P52564 whole entry, species assumed): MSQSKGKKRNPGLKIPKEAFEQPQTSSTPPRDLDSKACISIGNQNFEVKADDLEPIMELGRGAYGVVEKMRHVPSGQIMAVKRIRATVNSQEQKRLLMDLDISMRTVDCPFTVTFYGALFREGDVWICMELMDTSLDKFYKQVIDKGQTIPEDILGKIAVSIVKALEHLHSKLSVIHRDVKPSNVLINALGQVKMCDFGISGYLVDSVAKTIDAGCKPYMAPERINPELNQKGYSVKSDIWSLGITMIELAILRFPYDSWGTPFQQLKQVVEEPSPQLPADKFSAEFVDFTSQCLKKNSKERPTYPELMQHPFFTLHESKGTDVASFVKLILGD
Summary of the method: as §1

[16] = biological target: T2, GAK; test: MIB dose-dependent kinase inhibition assay; type: binding; conditions: read-out: IC50 in the MIB assay, H23 cell lysate, overnight 4°C
[17] = biological target: YES1 (Homo sapiens, UniProt P07947); test: MIB dose-dependent kinase inhibition assay; type: binding; conditions: read-out: IC50 in the MIB assay, H23 cell lysate, overnight 4°C
Sequence of YES1 (P07947 whole entry): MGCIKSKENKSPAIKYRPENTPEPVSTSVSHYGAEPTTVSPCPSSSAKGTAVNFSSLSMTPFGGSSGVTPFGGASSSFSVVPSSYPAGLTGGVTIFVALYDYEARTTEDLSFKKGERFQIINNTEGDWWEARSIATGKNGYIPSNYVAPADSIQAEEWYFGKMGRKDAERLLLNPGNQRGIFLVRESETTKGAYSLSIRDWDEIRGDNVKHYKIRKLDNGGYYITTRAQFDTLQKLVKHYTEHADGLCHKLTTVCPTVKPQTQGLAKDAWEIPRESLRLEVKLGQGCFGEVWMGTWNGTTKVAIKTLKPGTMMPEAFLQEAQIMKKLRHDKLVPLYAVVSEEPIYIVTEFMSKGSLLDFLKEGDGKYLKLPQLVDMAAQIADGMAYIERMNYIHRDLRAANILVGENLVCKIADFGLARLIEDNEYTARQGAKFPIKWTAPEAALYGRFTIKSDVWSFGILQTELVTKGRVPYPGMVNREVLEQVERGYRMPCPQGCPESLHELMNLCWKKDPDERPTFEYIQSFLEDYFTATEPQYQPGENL

[18] = biological target: T1, AURKA; test: MIB dose-dependent kinase inhibition assay; type: binding; conditions: read-out: IC50 in the MIB assay, H23 cell lysate, overnight 4°C
[19] = H23 cells, 1 μM 4h, 0h post-washout, MIB pulldown ratio SM1-71/SM1-71-R
[20] = H23 cells, 1 μM 4h, 6h post-washout, MIB pulldown ratio SM1-71/SM1-71-R

Sequence of LIMK1 (P53667 whole entry): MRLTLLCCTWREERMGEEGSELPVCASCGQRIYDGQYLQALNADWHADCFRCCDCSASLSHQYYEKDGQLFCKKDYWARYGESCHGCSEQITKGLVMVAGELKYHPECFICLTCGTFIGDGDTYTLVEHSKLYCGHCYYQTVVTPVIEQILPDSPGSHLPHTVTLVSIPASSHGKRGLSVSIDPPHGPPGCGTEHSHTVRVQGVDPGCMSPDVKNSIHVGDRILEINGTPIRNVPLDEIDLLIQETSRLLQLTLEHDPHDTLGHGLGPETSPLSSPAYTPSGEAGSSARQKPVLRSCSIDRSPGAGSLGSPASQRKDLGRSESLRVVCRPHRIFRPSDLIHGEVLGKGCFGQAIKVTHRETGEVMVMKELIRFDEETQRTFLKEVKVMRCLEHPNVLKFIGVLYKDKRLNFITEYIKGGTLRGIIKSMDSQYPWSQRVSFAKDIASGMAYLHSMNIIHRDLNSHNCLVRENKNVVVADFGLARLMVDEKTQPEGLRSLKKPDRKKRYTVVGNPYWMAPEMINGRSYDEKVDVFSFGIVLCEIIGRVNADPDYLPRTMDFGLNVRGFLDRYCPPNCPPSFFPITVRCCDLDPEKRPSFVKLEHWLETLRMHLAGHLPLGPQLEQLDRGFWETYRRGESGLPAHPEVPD

`C=CC(=O)Nc1ccccc1Nc1nc(Nc2ccc(N3CCN(C)CC3)cc2)ncc1Cl` [SM1-71] was tested, and the BI-0h ([1]; 0h post-washout) was 0.05, the BI-6h ([1]; 6h post-washout) was 0.36 and the BI-0h ([2]; 0h post-washout) was 0.21. It also gave a BI-6h ([2]; 6h post-washout) of 0.23, a BI-0h ([3]; 0h post-washout) of 0.19 and a BI-6h ([3]; 6h post-washout) of 0.39. The BI-0h ([4]; 0h post-washout) was 0.8, the BI-6h ([4]; 6h post-washout) was 0.64 and the BI-0h ([5]; 0h post-washout) was 0.79. The BI-6h ([5]; 6h post-washout) was 0.58, the BI-0h ([6]; 0h post-washout) was 0.8 and the BI-6h ([6]; 6h post-washout) was 0.66. For the same molecule, the BI-0h ([7]; 0h post-washout) was 0.56, the BI-6h ([7]; 6h post-washout) was 0.75 and the BI-0h ([8]; 0h post-washout) was 0.62. It also gave a BI-6h ([8]; 6h post-washout) of 0.54, a BI-0h ([9]; 0h post-washout) of 1.09 and a BI-6h ([9]; 6h post-washout) of 0.8. The BI-0h [10, 19] was 1.16, the BI-6h [10, 20] was 2.38 and the Binding ([10]; class from BI 0h and 6h) was “Strongly Reversible (BI0h,6h greater than 1 suggesting a strong preference for reversible mode of inhibition)”. For the same molecule, the BI-0h [11, 19] was 1.3, the BI-6h [11, 20] was 1.12 and the Binding ([11]; class from BI 0h and 6h) was “Strongly Reversible (BI0h,6h greater than 1 suggesting a strong preference for reversible mode of inhibition)”. The “covalent adduct formation (mass shift)” value [12] was “formed covalent adducts”, the “covalent adduct formation (mass shift)” value [13] was “formed covalent adducts” and the “covalent adduct formation (mass shift)” value [14] was “formed covalent adducts”. The “covalent adduct formation (mass shift)” value [15] was “formed covalent adducts”, the IC50 [16] was < 10 nM and the IC50 [17] was < 10 nM. The IC50 [18] was < 10 nM.
